The values that follow come from ChEMBL document CHEMBL1137744, “Parallel synthesis, molecular modelling and further structure-activity relationship studies of new acylthiocarbamates as potent non-nucleoside HIV-1 reverse transcriptase inhibitors” (Eur J Med Chem, 2009).

In data set [1] the test system is Human immunodeficiency virus 1. As to the kind of experiment: Antiviral activity against HIV1 3B infected in human MT4 cells assessed as inhibition of virus-induced cytopathogenicity by MTT assay. The data set is classed as functional, organism-based. The settings on record: Human immunodeficiency virus 1, 3B. The gist of the method: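 MT-4 cells infected with HIV-1 and read by MTT viability. EC50 is the concentration giving 50% protection of cells from virus-induced cytopathogenicity. Values are means of three separate experiments, with variation among triplicate samples under 10%.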
In general terms: Damage to the host cells serves as the signal in cytopathic effect assays.

Data set [2] in a line: Cytotoxicity against human MT4 cells by MTT assay. The data set is classed as cell-based. The gist of the method:
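Uninfected (mock-infected) MT-4 cells were exposed to compound and viability was read by MTT. CC50 is the concentration cutting viability by 50%. Values are means of three separate experiments, with triplicate samples varying by less than 10%.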
For orientation: Tetrazolium assays rely on reduction of a dye to a coloured formazan, in cell work by metabolically active cells.

A short description of data set [3]: Selectivity index, ratio of CC50 for human MT4 cells to EC50 for HIV1 3B. The data set is classed as toxicity, cell-based. The settings on record: read-out: Ratio CC50/EC50. An outline of the steps:
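Computed as CC50/EC50. Both come from MTT readings in MT-4 cells: CC50 is 50% viability loss in mock-infected cells, and EC50 is 50% protection from HIV-1-induced cytopathogenicity. Each is the mean of three experiments.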

Data set [4] has as its system Human immunodeficiency virus 1. As to the kind of experiment: Antiviral activity against HIV1 3B expressing reverse transcriptase Y181C mutant infected in human MT4 cells assessed as inhibition of virus-induced cytopathogenicity by MTT assay. Format: functional, organism-based. Particulars: Human immunodeficiency virus 1, 3B. The gist of the method:
(§1)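 MT-4 cells infected with HIV-1 carrying the Y181C RT mutation, alongside wild-type virus. EC50 is the concentration giving 50% protection from virus-induced cytopathogenicity, read by MTT. Values are means of three separate experiments run in triplicate. The ratio is EC50(Y181C)/EC50(wt).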

Data set [5] deals with Human immunodeficiency virus 1. Put plainly: Ratio of EC50 for HIV1 3B expressing reverse transcriptase Y181C mutant to EC50 for HIV1 3B. The data set is classed as functional. The gist of the method: as §1
Data set [6] has as its system Human immunodeficiency virus 1. As to the kind of experiment: Antiviral activity against HIV1 3B expressing reverse transcriptase K103N/Y181C double mutant infected in human MT4 cells assessed as inhibition of virus-induced cytopathogenicity by MTT assay. Format: functional, organism-based.
The target in data set [7] is Human immunodeficiency virus type 1 reverse transcriptase (Human immunodeficiency virus 1, UniProt Q72547). As to the kind of experiment: Inhibition of wild-type HIV1 reverse transcriptase.

pEC50, pIC50: −log10 of the molar value. Active and inactive are the calls of the source. The rule behind the calls is not given here. Some results are limits rather than exact numbers.

As a reminder, the pEC50 is −log10 of the EC50, conventionally taken in molar units. Broadly, the CC50 is the concentration that lowers cell viability or growth by half. Read a low CC50 as greater toxicity to the cells. With `Cc1cccc2c1C(=O)N(CCOC(=S)N(C(=O)c1cccc([N+](=O)[O-])c1)c1ccc(Cl)cc1)C2=O`, the negative-log EC50 (pEC50) in data set [1] is 7.52; in data set [4] it was 5.38. This compound also displayed a CC50 in data set [2] of 44 µM. Also, the selectivity ratio in data set [3] was 1470. In data set [5], the “Ratio EC50” value was 140. The result in data set [6] was inactive.

As to `O=C1c2ccccc2C(=O)N1CCOC(=S)N(C(=O)c1ccc([N+](=O)[O-])cc1)c1ccc(Cl)cc1`, the pEC50 in data set [1] was 7.22; in data set [4] it was 4.59. Also, the CC50 in data set [2] is above 100 µM. Besides, the selectivity ratio in data set [3] was above 1670. In addition, in data set [5], the “Ratio EC50” value came to 433. Also, in data set [6], the result was inactive.

`CC(COC(=S)N(C(=O)c1cccc([N+](=O)[O-])c1)c1ccc(Cl)cc1)N1C(=O)c2ccccc2C1=O` (racemic): the pEC50 in data set [1] is 7.30; in data set [4], 5.30. The compound further displayed a CC50 in data set [2] of 77 µM. The selectivity ratio in data set [3] is 1540. The “Ratio EC50” value in data set [5] is listed as 100. In addition, in data set [6], the outcome was inactive.

With `Cc1cccc(C(=O)N(C(=S)OCCN2C(=O)c3ccccc3C2=O)c2ccc(Cl)cc2)c1`, the pEC50 is 8.00 in data set [1] and 5.22 in data set [4]. Also, the midpoint of cytotoxicity in data set [2], the CC50, lay at 58 µM. Further, the selectivity ratio in data set [3] was 5800. The “Ratio EC50” value in data set [5] is 600. Further, the result in data set [6] was inactive.

Take `O=C1c2ccccc2C(=O)N1CCOC(=S)N(C(=O)c1cc(F)ccc1F)c1ccc(Cl)cc1`: the pEC50 in data set [1] is 7.70; in data set [4], 5.24. Moreover, it took 54 µM to reach half-maximal cytotoxicity in data set [2] (CC50). Also, the selectivity ratio in data set [3] worked out at 2700. In data set [5], the “Ratio EC50” value stood at 285. Besides, in data set [6], the result was inactive.

Turning to `O=C1c2ccccc2C(=O)N1CCOC(=S)N(C(=O)c1cccc(Cl)c1Cl)c1ccc(Cl)cc1`, the pEC50 in data set [1] was 7.00; in data set [4] it was 5.38. The same compound registered a CC50 in data set [2] of 54 µM. Moreover, in data set [3], the selectivity ratio came to 540. The “Ratio EC50” value in data set [5] was 42. The outcome in data set [6] was inactive.

For the compound `O=C1c2ccccc2C(=O)N1CCOC(=S)N(C(=O)c1ccc2ccccc2c1)c1ccc(Cl)cc1`, the negative logarithm of the EC50 (pEC50) was 7.70 in data set [1] and 4.96 in data set [4]. In data set [2], it took 37 µM to reach half-maximal cytotoxicity (CC50). In addition, the selectivity ratio in data set [3] was found to be 1850. For the same compound, the “Ratio EC50” value in data set [5] is 550. The result in data set [6] was inactive.

With `O=C1c2ccccc2C(=O)N1CCOC(=S)N(C(=O)c1cc2ccccc2s1)c1ccc(Cl)cc1`, the pEC50 is 6.70 in data set [1] and 4.92 in data set [4]. The compound further showed a CC50 in data set [2] of 56 µM. For the same compound, the selectivity ratio in data set [3] was found to be 280. In addition, the “Ratio EC50” value in data set [5] stood at 60. Moreover, the outcome in data set [6] was inactive.

For the compound `Cc1ccc2c(c1)C(=O)N(CCOC(=S)N(C(=O)c1cccnc1Cl)c1ccc(Cl)cc1)C2=O`, the values for the pEC50 in data set [1] and in data set [4] were 7.22 and 5.17, respectively. For the same compound, in data set [2], half-maximal cytotoxicity (CC50) was put at 49 µM. In data set [3], the selectivity ratio was 817. Besides, the “Ratio EC50” value in data set [5] is on record as 112. The result in data set [6] was inactive.

In the case of `Cc1cc(C(=O)N(C(=S)OCCN2C(=O)c3ccccc3C2=O)c2ccc(Cl)cc2)c(C)o1`, the results for the pEC50 in data set [1] and in data set [4] were 7.70 and 5.12, respectively. Moreover, half-maximal cytotoxicity in data set [2] (CC50) was put at 40 µM. The selectivity ratio in data set [3] amounted to 2000. Also, the “Ratio EC50” value in data set [5] turned out to be 375. For the same compound, in data set [6], the result was inactive.

Broadly, the pIC50 is the IC50 on a negative log10 scale, so that one unit is a factor of ten. For `Cc1ccc2c(c1)C(=O)N(CCOC(=S)N(C(=O)c1ccc(Cl)cc1)c1ccc([N+](=O)[O-])cc1)C2=O`, in data set [1], the pEC50 was 7.40. Also, in data set [2], the CC50 is above 100 µM. In addition, the selectivity ratio in data set [3] was above 2500. The compound further had a pIC50 in data set [7] of 6.52.

For `O=C1c2ccccc2C(=O)N1CCOC(=S)N(C(=O)c1ccc(Cl)c([N+](=O)[O-])c1)c1ccc(Cl)cc1`, the pEC50 was 7.70 in data set [1] and 5.05 in data set [4]. The compound also displayed a CC50 in data set [2] of 48 µM. Besides, in data set [3], the selectivity ratio is 2400. The “Ratio EC50” value in data set [5] is listed as 450. Moreover, the outcome in data set [6] was inactive.

Turning to `Cc1cc(C(=O)N(C(=S)OCCN2C(=O)c3ccccc3C2=O)c2ccc(Cl)cc2)ccc1Br`, the values for the pEC50 in data set [1] and in data set [4] were 8.15 and 4.96, respectively. The CC50 in data set [2] stood at 18 µM. For the same compound, the selectivity ratio in data set [3] is 2570. In data set [5], the “Ratio EC50” value was 1557. Also, the result in data set [6] was inactive.

In the case of `O=C1c2ccccc2C(=O)N1CCOC(=S)N(C(=O)c1cccnc1Cl)c1ccc(Br)cc1`, the pEC50 in data set [1] was 6.70; in data set [4], 5.64. Further, the half-maximal cytotoxic concentration (CC50) in data set [2] was above 100 µM. In data set [3], the selectivity ratio was above 500. The pIC50 in data set [7] is 6.15. Further, the “Ratio EC50” value in data set [5] is on record as 11. For the same compound, in data set [6], the outcome was inactive.

As to `O=C1c2ccccc2C(=O)N1CCOC(=S)N(C(=O)c1ccc(F)c(F)c1)c1ccc(Cl)cc1`, the pEC50 in data set [1] was 8.10; in data set [4], 4.25. This compound had a CC50 in data set [2] of 52 µM. Also, in data set [3], the selectivity ratio is 6500. Besides, the “Ratio EC50” value in data set [5] came to 7000. Moreover, the result in data set [6] was inactive.

`Cc1ccc(C(=O)N(C(=S)OCCN2C(=O)c3ccccc3C2=O)c2ccc(Cl)cc2)cc1`: the pEC50 in data set [1] is 7.30; in data set [4], 5.07. Further, the cytotoxic concentration (CC50) in data set [2] is above 100 µM. In data set [3], the selectivity ratio was above 2000. The “Ratio EC50” value in data set [5] turned out to be 170. Also, in data set [6], the result was inactive.

As for `O=C1Nc2ccc(Cl)cc2[C@@](C#CC2CC2)(C(F)(F)F)O1` [EFAVIRENZ], the pEC50 in data set [4] is 8.00. Moreover, the result in data set [6] was inactive.

Take `O=C1c2ccccc2C(=O)N1CCOC(=S)N(C(=O)c1cc(Cl)cc(Cl)c1)c1ccc(Cl)cc1`: the pEC50 in data set [1] was 8.10; in data set [4], 5.09. The compound also gave a CC50 in data set [2] of 32 µM. In data set [3], the selectivity ratio came to 4000. In addition, the “Ratio EC50” value in data set [5] turned out to be 1025. In data set [6], the outcome was inactive.

On to `Cc1ccc(N(C(=O)c2c(F)cccc2F)C(=S)OCCN2C(=O)c3ccccc3C2=O)cc1`, for which the pEC50 in data set [1] is 6.00. Moreover, the CC50 in data set [2] amounted to 65 µM. Besides, the selectivity ratio in data set [3] is 65.

Turning to `O=C1c2ccccc2C(=O)N1CCOC(=S)N(C(=O)c1ccc([N+](=O)[O-])cc1Cl)c1ccc(Cl)cc1`, the pEC50 in data set [1] was 8.10. In data set [2], the CC50 came out at 19 µM. In data set [3], the selectivity ratio came out at 2380.

Regarding `O=C1c2ccccc2C(=O)N1CCOC(=S)N(C(=O)c1cccc(F)c1F)c1ccc(Cl)cc1`, the results for the pEC50 in data set [1] and in data set [4] were 8.10 and 5.22, respectively. In data set [2], this compound registered a cytotoxic concentration (CC50) of 58 µM. In addition, the selectivity ratio in data set [3] worked out at 7250. For the same compound, the “Ratio EC50” value in data set [5] turned out to be 750. In addition, the result in data set [6] was inactive.

As for `O=C1c2ccccc2C(=O)N1CCOC(=S)N(C(=O)c1ccc(F)cc1F)c1ccc(Cl)cc1`, the pEC50 in data set [1] is 8.00; in data set [4], 5.27. This compound yielded a CC50 in data set [2] of 52 µM. Also, the selectivity ratio in data set [3] was 5200. Further, in data set [5], the “Ratio EC50” value was 540. In data set [6], the result was inactive.

For the compound `CC(CN1C(=O)c2ccccc2C1=O)OC(=S)N(C(=O)c1cccc([N+](=O)[O-])c1)c1ccc(Cl)cc1` (racemic), the pEC50 in data set [1] was 6.15. The compound also returned a cytotoxic concentration (CC50) in data set [2] of 31 µM. In addition, the selectivity ratio in data set [3] turned out to be 44.3.

For `S=C(NCCc1ccccn1)Nc1ccc(Br)cn1` [TROVIRDINE], in data set [3], the selectivity ratio amounted to 3000. For the same compound, the pEC50 in data set [4] was 5.92. In addition, the “Ratio EC50” value in data set [5] is recorded as 60. Besides, the outcome in data set [6] was inactive.

Regarding `O=C1c2ccccc2C(=O)N1CCOC(=S)N(C(=O)c1cccc2ccccc12)c1ccc(Cl)cc1`, the pEC50 in data set [1] is 7.52. Further, half-maximal cytotoxicity in data set [2] (CC50) was put at 6 µM. The selectivity ratio in data set [3] came to 200.
